Columns and labels:
[1] = species: Rattus norvegicus; test: Partial remission of DMBA-induced hormone-dependent mammary carcinoma tumors in rats at 2.25 mg; type: functional
How it was run: (§1)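 DMBA-induced, hormone-dependent mammary adenocarcinoma in SD rats. Rats bearing at least one tumor >140 mm² were placed in groups of ten. Compound was given sc as a single dose (mg/kg) daily Monday–Thursday and a double dose on Friday. Tumors were counted at the start and as new tumors; responses were scored as complete remission (not palpable), partial remission (≥50% reduction), no change or progression. Tumor area and body weight were recorded as % change.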

[2] = species: Rattus norvegicus; test: Initial tumor number of DMBA-induced hormone-dependent mammary carcinoma in rats at 4.5 mg; type: functional; how it was run: as §1
[3] = biological target: T1, Estrogen receptor (Mus musculus) (UniProt O08537+P19785); test: Estrogenic activity in uterotrophic test in mice at 90 ug; type: functional
How it was run: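 Immature (20-day-old) female NMRI mice, 14.5 ± 1.2 g, randomized into groups of 10. Given the test compound sc daily for 3 days in 0.1 mL olive oil. Uteri removed 24 h after the last injection; uterine weight taken as the read-out, means ± SD. Dose in μg.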

[4] = biological target: T1, Estrogen receptor (Mus musculus); test: Antiestrogenic activity in uterotrophic test in mice at 50 ug; type: functional
How it was run: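 Immature female NMRI mice, 20 days old (14.5 ± 1.2 g), randomly grouped 10 per group. Each received a daily sc injection for 3 days of 0.1 mL olive oil solution containing test compound, together with estrone to stimulate uterine growth. Uteri were removed 24 h after the last injection and weighed. Results are reported as % inhibition of the estrone-stimulated uterine weight gain, mean ± SD.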

[5] = species: Mus musculus; test: Predominant components of vaginal smear at a compound concentration of 50 ug was determined using vaginal cornification test; leucocytes (</= 50%), nucleated and cornified, nucleated cellscharacteristic of antiestrogens; type: functional, organism-based
[6] = biological target: T1, Estrogen receptor (Mus musculus); test: Estrogenic activity in uterotrophic test in mice at 24 ug (experiment 2); type: functional
How it was run: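 Uterine growth stimulation in immature female NMRI mice, 20 days old (14.5 ± 1.2 g), 10 per group. Test compound in 0.1 mL olive oil was given sc daily for 3 days. Uteri were excised 24 h after the final injection and weighed. Effect is reported as mean ± SD.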

[7] = species: Rattus norvegicus; test: Final number of DMBA-induced hormone-dependent mammary carcinoma tumors in rats at 1 mg; type: functional
How it was run: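 Sprague-Dawley rats carrying DMBA-induced, hormone-dependent mammary adenocarcinoma, at least one tumor >140 mm², were placed in groups of ten. Compounds were given sc, with doses in mg/kg: a single daily dose Monday to Thursday and a double dose on Friday. Ovariectomy served as a comparator group. New tumors arising during the test were counted.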

T1 sequence (O08537 whole entry, looked up): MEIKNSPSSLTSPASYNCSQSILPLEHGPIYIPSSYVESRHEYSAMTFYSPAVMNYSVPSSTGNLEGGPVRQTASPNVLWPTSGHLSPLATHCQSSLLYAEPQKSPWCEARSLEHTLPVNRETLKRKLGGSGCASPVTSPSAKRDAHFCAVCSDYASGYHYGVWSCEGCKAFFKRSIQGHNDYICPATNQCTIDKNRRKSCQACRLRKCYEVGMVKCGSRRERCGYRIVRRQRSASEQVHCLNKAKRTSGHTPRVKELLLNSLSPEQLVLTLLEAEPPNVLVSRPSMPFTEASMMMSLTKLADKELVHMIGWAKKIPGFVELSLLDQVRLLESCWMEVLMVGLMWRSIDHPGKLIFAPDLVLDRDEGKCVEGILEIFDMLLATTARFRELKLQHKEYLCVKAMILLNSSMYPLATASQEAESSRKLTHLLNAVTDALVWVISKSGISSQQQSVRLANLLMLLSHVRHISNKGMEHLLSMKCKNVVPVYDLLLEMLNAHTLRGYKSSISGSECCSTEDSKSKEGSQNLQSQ
T1 sequence (P19785 whole entry, looked up): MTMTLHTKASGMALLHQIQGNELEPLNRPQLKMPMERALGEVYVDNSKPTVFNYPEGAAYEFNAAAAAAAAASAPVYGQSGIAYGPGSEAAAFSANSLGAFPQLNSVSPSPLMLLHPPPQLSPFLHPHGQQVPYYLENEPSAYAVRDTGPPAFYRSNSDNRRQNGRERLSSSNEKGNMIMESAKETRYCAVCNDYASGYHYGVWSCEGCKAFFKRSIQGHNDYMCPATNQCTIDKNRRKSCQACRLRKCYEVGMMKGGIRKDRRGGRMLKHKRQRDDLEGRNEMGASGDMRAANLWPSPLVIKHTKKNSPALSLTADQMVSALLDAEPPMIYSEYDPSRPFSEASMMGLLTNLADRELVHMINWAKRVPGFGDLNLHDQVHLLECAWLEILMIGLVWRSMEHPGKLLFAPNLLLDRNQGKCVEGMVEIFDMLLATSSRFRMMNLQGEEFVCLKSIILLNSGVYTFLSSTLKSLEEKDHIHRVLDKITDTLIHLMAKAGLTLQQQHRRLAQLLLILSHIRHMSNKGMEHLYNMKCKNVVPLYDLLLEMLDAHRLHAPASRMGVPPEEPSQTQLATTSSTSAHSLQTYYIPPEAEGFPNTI

Compound | Tumors [1] | No. of tumors [2] | Effect [3] | Effect [4] | Activity [5] | Effect [6] | No. of tumors [7]
CCCC(c1cccc(O)c1)C(CCC)c1cccc(O)c1 (configuration not stated) | 8% | 16 | 17.6 | 25.9 | – | – | –
CCC(c1cccc(O)c1)C(CC)c1cccc(O)c1 (stereo in doubt; 20) | – | – | – | – | Weak activity | 18.5 | 37
